Measured values pooled from the literature.
Lines come from different studies, so protocols differ.

SMILES	system	setting	half-life [h]
Cc1cc(C)cc(NC(=O)c2cnn(-c3ccc(C(C)C)cc3)c2C2CCNCC2)c1	SCID mouse, plasma	oral, 50 mg/kg, single dose	~2
Cc1nc(NC2Cc3cc(F)c(F)cc3C2)c2c(C)noc2n1	male Swiss mouse, plasma	oral, 20 mg/kg	0.9
CN(C)C/C=C/C(=O)Nc1ccc(O[C@@H]2CCC[C@@H](Nc3ncc(Cl)c(-c4c[nH]c5ccccc45)n3)C2)cc1	male Swiss mouse, plasma	intravenous, 3 mg/kg	2.25
Cc1ccc(NC(=O)c2ccc(CN3CCN(C)CC3)cc2)cc1Nc1nccc(-c2cncc(-c3oncc3C)c2)n1	male C57BL/6 mouse, plasma	oral, 100 mg/kg/day	2.6
CC(C)(C)c1ccc(O)c(CN(Cc2cc(C(C)(C)C)ccc2O)C2CCC(NC(N)=O)CC2)c1 (stereo not drawn)	male C57BL/6 mouse, plasma	oral, 10 mg/kg, single dose	2.7
COc1ccc2c3c1O[C@H]1C[C@@H](OC(=O)c4ccccc4)C=C[C@@]31CCN(C)C2	mouse, blood	intravenous, 3 mg/kg	0.48
C=CC(=O)N1C[C@H](n2c(C#CC3CC3)c(C(=O)N[C@H](C)c3ccccc3)c3c(N)ncnc32)C[C@@H]1C	male nude mouse, plasma	oral, 6.25 mg/kg, single dose	2.15
Cc1nc(-c2cnc(NC(C)C)n(C)c2=O)ccc1Oc1ccnc(-c2cnn(C)c2)c1	female mouse, plasma	oral, 15 mg/kg, single dose	6.85
Cc1cc(NC(=O)c2cccc3cc(-c4cccc5[nH]nc(N)c45)ccc23)ccc1F	male CD-1 mouse, plasma	oral, 10 mg/kg	2.15
COc1nc(-c2cc(C)c(N[C@@H](C)c3ccc(F)cc3)nn2)ccc1-n1cnc(C)c1	male CD-1 mouse, plasma	intravenous, 1 mg/kg, single dose	2.93
COc1ccc2nccc(N3CCc4c(cc(Cn5ccnc5)cc4-c4cn(C)nc4C(F)(F)F)C3=O)c2c1	male CD-1 mouse, plasma	intravenous, 3 mg/kg	0.7
CC=Cc1ccc(O)c(OC)c1	mouse, brain	intranasal, 100 mg/kg	0.294
O=C(Nc1ccc(C(F)(F)F)cc1)N1CCC(Cc2cccc(Oc3ccc(C(F)(F)F)cn3)c2)CC1	male Swiss mouse, blood	oral, 1 mg/kg	5.1
COc1ccc(NC(=O)N2CCCCN3[C@H](CN(C)S(C)(=O)=O)[C@H](c4ccc(C#Cc5ccccc5)cc4)[C@@H]3C2)cc1	mouse, plasma	intravenous	5
OC[C@H]1O[C@@H](c2ccc(Cl)c(Cc3ccc(O[C@H]4CCOC4)cc3)c2)[C@H](O)[C@@H](O)[C@@H]1O	CD-1 mouse, plasma	oral, 10 mg/kg	0.5
Cc1noc(-c2ccc(CSCCC(=O)O)cc2)c1NC(=O)O[C@H](C)c1ccccc1Cl	mouse, plasma	intravenous, 5 mg/kg	0.49
C[C@H]1CCCN1Cc1nc2cc(NC(=O)c3ccc4c(cnn4C)c3)ccc2[nH]1	female BALB/c mouse, plasma	oral, 100 mg/kg	0.83
CCOc1ccc(Cc2cc([C@@H]3O[C@H](CO)[C@@H](O)[C@H](O)[C@H]3O)ccc2Cl)cc1	male C57BL/6 mouse, plasma	oral, 1 mg/kg	3.7
COc1nc(-c2cc(C)c(N[C@@H](C)c3cc(F)cc(F)c3)nn2)ccc1-n1cnc(C)c1	male CD-1 mouse, plasma	oral, 5 mg/kg, single dose	7.1
CCN1CCN(Cc2cc(NC(=O)c3ccc(C)c(-c4ccc5nc(NC(=O)C6CC6)cn5n4)c3)cc(C(F)(F)F)c2)CC1	Swiss mouse, plasma	intravenous, 1 mg/kg	3.7
Oc1nc2nonc2cc1Nc1ccc(OC(F)(F)F)cc1C(F)(F)F	male C57BL/6 mouse, plasma	oral, 10 mg/kg	> 15

SMILES	system	setting	half-life [h]
CNC(=O)[C@H](Cc1c[nH]cn1)NC(=O)CN(CCCc1ccccc1)CC(=O)O	male C57BL/6 mouse, plasma	intraperitoneal, 30 mg/kg	0.15
CN1CCC[C@H](CN2c3ccccc3Sc3ccccc32)C1.O=C(O)CCC(=O)O	mouse, plasma	oral, 64 mg/kg, single dose	3.36
COc1cc(OC)c2nccc(N3CCc4c(cc(Cn5ccnc5)cc4-c4cn(C)nc4C(F)(F)F)C3=O)c2c1	male CD-1 mouse, plasma	intravenous, 3 mg/kg	0.5
CC(C)c1cnn2c(NCc3ccccc3)cc(NC[C@H]3CCNC[C@@H]3O)nc12	male CD-1 mouse, plasma	intravenous, 10 mg/kg	1.9
[Cl-].c1csc([I+]c2cccs2)c1	mouse, plasma	intraperitoneal, 6 mg/kg	0.08
CCc1cc(C(=O)NC)c2nccc(N3CCc4c(cc(Cn5ccnc5)cc4-c4cn(C)nc4C(F)(F)F)C3=O)c2c1	male CD-1 mouse, plasma	oral, 50 mg/kg	1.5
Cn1cnc2c(F)c(Nc3ccc(Br)cc3Cl)c(C(=O)NOCCO)cc21	nude mouse, tumour	oral, 5 mg/kg, single dose, tumour-bearing	2.9
O=C(Nc1nc(-c2ccc(O)c(O)c2)c(-c2ccccc2)s1)c1ccc(O)c(O)c1	female nude mouse, plasma	oral, 800 mg/kg	10
Cc1cc(Nc2ccc(S(F)(F)(F)(F)F)cc2)n2ncnc2n1	male Swiss mouse, plasma	oral, 100 mg/kg, single dose	14
CCc1ccc(Cc2cc([C@@H]3O[C@H](CO)[C@@H](O)[C@H](O)[C@H]3O)cc3c2CCC3)cc1	male C57BL/6 mouse, plasma	intravenous, 1 mg/kg	2.9
COc1cc2c(Nc3ccc(Cl)c(Cl)c3F)ncnc2cc1OC[C@@H]1C[C@@H]2CN(C)C[C@@H]2C1	FVB mouse, plasma	oral, 70 mg/kg, single dose	14
CCc1cc(OC)c2nccc(N3CCc4c(cc(Cn5ccnc5)cc4-c4cn(C)nc4C(F)(F)F)C3=O)c2c1	male CD-1 mouse, plasma	oral, 150 mg/kg	1.6
COC(=O)CN(CCCc1ccccc1)CC(=O)N[C@@H](Cc1c[nH]cn1)c1nc(C)no1	male C57BL/6 mouse, plasma	intraperitoneal, 30 mg/kg	0.1
COc1ccc(C(O)COc2ccc(-c3csc(-c4ccc(OCC(O)c5ccc(OC)c(OC)c5)cc4)n3)cc2)cc1OC (stereo not drawn)	C57BL/6 mouse, plasma	oral, 30 mg/kg	4.3
Cc1ccc2cncc(N3CCc4c(cc(Cn5ccnc5)cc4-c4cn(C)nc4C(F)(F)F)C3=O)c2c1	male CD-1 mouse, plasma	oral, 10 mg/kg	1.1
O=C(NCCN1CCCC1)c1cc(-c2ccc(CN3CCOCC3)cc2)nc2ccc(F)cc12	female NMRI mouse, blood	oral, 3 mg/kg	19
NCC1CCN(c2nc(-c3ccncc3)nc3sc4c(c23)CCCC4)CC1	female CD-1 mouse, plasma	intravenous, 10 mg/kg	2.8
CNCCN(C)c1cc(C#N)cc(CCc2cc(C)cc(N)n2)c1	male BALB/c mouse, plasma	intravenous, 2 mg/kg	1.1
CNC(=O)c1cc(OC)cc2c(N3CCc4c(cc(Cn5ccnc5)cc4-c4cn(C)nc4C(F)(F)F)C3=O)ccnc12	male CD-1 mouse, plasma	oral, 50 mg/kg	1.1
CC[C@H](C)[C@@H]1NC(=O)[C@@](C)(NC(=O)[C@H](CCCNC(=N)N)NC(=O)[C@H](CC(C)C)NC(=O)[C@@H](NC(=O)[C@H](CCC(N)=O)NC(=O)[C@H](CC(C)C)NC(C)=O)[C@@H](C)O)CCCC=CCCC[C@@](C)(C(=O)N[C@@H](CC(C)C)C(=O)N[C@@H](Cc2ccc3ccccc3c2)C(N)=O)NC(=O)[C@H](CCCNC(=N)N)NC(=O)[C@H](CCC(N)=O)NC1=O	male BALB/c mouse, plasma	intravenous, 10 mg/kg	2.17
CC(C)Oc1c(NC(=O)c2ccc(NC(=O)[C@H](CC(N)=O)NC(=O)c3ccc(NC(=O)c4ccc(C#N)cc4)cc3)cc2)ccc(C(=O)Nc2ccc(C(=O)O)cc2)c1O	male CD-1 mouse, plasma	subcutaneous, 5 mg/kg, single dose	1.65
